According to article PMC2685149 (Nuclear medicine and biology, 2009):
“And” between values parts separate entries of the source, which are not always exact repeats. Equal entries are not always repeated. Bridge positions count the residues as written; N and C are the ends. Square brackets hold non-standard residues; d marks the D form. Peptide text beside a SMILES is read from it. * marks the point of attachment. DOTA = O=C(O)CN1CCN(CC(=O)O)CCN(CC(=O)*)CCN(CC(=O)O)CC1; Nle = CCCC[C@H](N)C(=O)O

Tests used:
B16/F10 melanoma cells [1] = assay: Cellular internalization in B16/F10 cells; format: cell-based, murine; conditions: after 2 h incubation, 25°C
Method in brief: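 B16/F10 cells were washed with binding medium and incubated at 25°C for 20, 40, 60, 90 and 120 min (n=4) with about 200,000 cpm (0.019 pmol) of HPLC-purified 111In-labelled test peptide. Cells were rinsed with ice-cold PBS/BSA. Surface-bound activity was stripped with pH 4.5 acetate buffer (0.9% NaCl, 0.2% BSA). Cells were then lysed in 1 N NaOH for 5 min, and both fractions were gamma-counted.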

B16/F10 melanoma cells [2] = assay: Cellular efflux in B16/F10 cells; format: cell-based, murine; conditions: 2 h after incubating cells in culture media
Method in brief: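 B16/F10 cells were loaded with the HPLC-purified 111In-labelled test peptide for 2 h at 25°C, then rinsed twice with ice-cold pH 7.4 0.2% BSA/0.01 M PBS. Release of radioactivity into the culture medium was then followed. At 20, 40, 60, 90 and 120 min, cell-surface and intracellular activities were collected separately and gamma-counted.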

[3] = Biodistribution in B16/F10 pulmonary metastatic melanoma-bearing C57 mice; format: in vivo, mouse; conditions: C57, mouse, 0.037 MBq; for tissue uptake at 4 h / tissue uptake at 24 h / tissue uptake at 2 h: intravenous
Method in brief: (§1)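 Lung metastases were induced in C57 mice by tail-vein injection of 0.2 million cultured B16/F10 cells and used 16 days later. Normal C57 mice served as comparators. Each mouse got 0.037 MBq of HPLC-purified 111In-labelled test peptide by tail vein. Groups of 5 were killed at 2, 4 and 24 h, and organs were weighed and gamma-counted. Blood was taken as 6.5% of body weight. Ratios compare metastatic-lung with normal-lung uptake.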

[4] = test system: B16/F10 pulmonary metastatic melanoma-bearing C57 mice; assay: as above; format: in vivo, mouse; conditions: 16 days post the cell injection
Method in brief: as §1

[5] = Biodistribution in normal C57 mice; format: in vivo; conditions: C57, mouse, 0.037 MBq, total radioactivity; for dose excreted: urine, percent injected dose, normal mice, Mean±SD, n=5
Stability in mouse serum = format: in vitro ADME; conditions: 37°C, 24 h
[6] = test system: B16/F10 pulmonary melanoma metastases; conditions: mouse, in vivo
[7] = test system: flank B16/F1 murine melanoma; conditions: cited from earlier work
[8] = intestine, iv, total radioactivity
[9] = lung/blood, iv, total radioactivity
[10] = lung/kidney, iv, total radioactivity
[11] = lung/liver, iv, total radioactivity
[12] = lung/muscle, iv, total radioactivity

## CCCC[C@@H]1NC(=O)[C@@H](NC(=O)[C@H](CCC(=O)O)NC(=O)CNC(=O)CN2CCN(CC(=O)O)CCN(CC(=O)O)CCN(CC(=O)O)CC2)CCCCNC(=O)C[C@@H](C(N)=O)NC(=O)[C@H](C(C)C)NC(=O)[C@@H]2CCCN2C(=O)[C@H](CCCNC(=N)N)NC(=O)CNC(=O)[C@H](Cc2c[nH]c3ccccc23)NC(=O)[C@H](CCCNC(=N)N)NC(=O)[C@@H](Cc2ccccc2)NC(=O)[C@H](Cc2c[nH]cn2)NC(=O)[C@H](CCC(=O)O)NC1=O [^111In-DOTA-GlyGlu-CycMSH, ^111In-labeled 1,4,7,10-Tetraazacyclododecane-1,4,7,10-tetraacetic acid-Gly-Glu-c[Lys-Nle-Glu-His-DPhe-Arg-Trp-Gly-Arg-Pro-Val-Asp], metal not drawn] ({DOTA}-GEK[Nle]EH[dF]RWGRPVD-NH2; lactam 3-14; C-terminus assumed)
B16/F10 melanoma cells [1]
  activity internalized in the cells: 79.7±10.1%
B16/F10 melanoma cells [2]
  activity remained inside the cells (efflux): 90.6±5.3% and ~90%
[3]; [8]
  tissue uptake dose at 2 h: 7.7 ± 2.05 %ID
  tissue uptake dose at 4 h: 5.97 ± 0.48 %ID
  tissue uptake dose at 24 h: 0.11 ± 0.03 %ID
[3]; kidneys, total radioactivity
  tissue uptake at 4 h: 14.5 ± 0.21 %ID/g
  tissue uptake at 24 h: 15.1 ± 0.86 %ID/g
[3]; liver, total radioactivity
  tissue uptake at 4 h: 0.45 ± 0.05 %ID/g
[3]; lung
  tissue uptake at 4 h: 1.83 ± 0.12 %ID/g
  tissue uptake at 24 h: 0.29 ± 0.06 %ID/g
[3]; [9]
  tissue to tissue ratio at 2 h: 16.7
  tissue to tissue ratio at 4 h: 61
  tissue to tissue ratio at 24 h: 9.67
[3]; [10]
  tissue to tissue ratio at 2 h: 0.12
  tissue to tissue ratio at 4 h: 0.13
[3]; [11]
  tissue to tissue ratio at 2 h: 4.76
  tissue to tissue ratio at 4 h: 4.07
  tissue to tissue ratio at 24 h: 2.23
[3]; [12]
  tissue to tissue ratio at 2 h: 50
  tissue to tissue ratio at 4 h: 61
  tissue to tissue ratio at 24 h: 9.67
[3]; skin, total radioactivity
  tissue uptake at 2 h: 0.26 ± 0.22 %ID/g
  tissue uptake at 4 h: 0.36 ± 0.08 %ID/g
[3]; spleen, total radioactivity
  tissue uptake at 2 h: 0.26 ± 0.07 %ID/g
[4]; 2 h post-injection
  uptake in metastatic melanoma-bearing lung relative to normal lung: 25.0 times
[4]; 4 h post-injection
  uptake in metastatic melanoma-bearing lung relative to normal lung: 36.6 times
[4]; 24 h post-injection
  uptake in metastatic melanoma-bearing lung relative to normal lung: 9.7 times
[5]; intestine, iv
  tissue uptake dose at 2 h: 7.08 ± 1.54 %ID
  tissue uptake dose at 4 h: 4.65 ± 0.85 %ID
  tissue uptake dose at 24 h: 0.11 ± 0.08 %ID
[5]; kidneys, intravenous
  tissue uptake at 2 h: 14.1 ± 2.23 %ID/g
  tissue uptake at 24 h: 13.5 ± 1.48 %ID/g
[5]; liver, intravenous
  tissue uptake at 4 h: 0.38 ± 0.01 %ID/g
[5]; lung and muscle, iv
  tissue to tissue ratio at 24 h: 1.5
[5]; lung/blood, iv
  tissue to tissue ratio at 2 h: 8
  tissue to tissue ratio at 4 h: 2.5
  tissue to tissue ratio at 24 h: 1
[5]; lung/kidney, iv
  tissue to tissue ratio at 2 h: 0.01
  tissue to tissue ratio at 4 h: 0.01
[5]; lung/liver, iv
  tissue to tissue ratio at 4 h: 0.13
  tissue to tissue ratio at 24 h: 0.25
[5]; lung/muscle, iv
  tissue to tissue ratio at 2 h: 2.67
  tissue to tissue ratio at 4 h: 1.67
[5]; skin, intravenous
  tissue uptake at 4 h: 0.23 ± 0.08 %ID/g
[5]; stomach, intravenous
  tissue uptake at 2 h: 0.14 ± 0.07 %ID/g
[5]; iv, 2 h post-injection
  dose excreted: 84.7 ± 1.97%
[5]; iv, 4 h post-injection
  dose excreted: 89 ± 0.92%
[5]; iv, 24 h post-injection
  dose excreted: 96.06 ± 0.53%
Stability in mouse serum
  stability in mouse serum: stable
[6]
  accumulation of activity in normal organs in whole-body SPECT/CT image: extremely low
[7]; 2 h post-injection, flank B16/F1 murine melanoma-bearing mouse model
  tumor uptake: 10.40±1.40 % ID/g
[7]; 4 h post-injection, without affecting the tumor uptake
  reduction of renal uptake by negatively-charged -Gly-Glu- linker: 44%
